First the molecules themselves.
B1: tRNA (parent)
chain: GUUCCGUUGGCGUAAUGGUAACGCGUCUCCCUCCUAAGGAGAAGACUGCGGGUUCGAGUCCCGUACGGAACG

This sample holds only a part of the variants without activity. Where only a bound is given, the exact number is not on record here.

This is an account of results in the RNAGym collection of RNA variant scans (doi:10.1126/science.aae0568).

The variants in this series derive from B1. In words: yeast fitness relative to wild type (ratio to wild type); higher = fitter; tRNA-Arg(CCU), competitive growth, 37 C, YPD. An outline of the steps: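 Variants of the tRNA-Arg(CCU) gene were chemically synthesised with a 3% per-site mutation rate across 69 sites and placed at the native genomic locus in Saccharomyces cerevisiae. Six parallel replicates of the pooled strains were competed in YPD at 37°C for 24 hours, and gene amplicons from the start and end populations were read by 100-nucleotide paired-end sequencing. Darwinian fitness relative to wild type was derived from changes in genotype frequencies. Genotypes required ≥ 100 starting reads, and estimates < 0.5 were set to 0.5.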
In the case of U2A C5G A37U C49U C61U, the yeast fitness was not above 0.5.
To U2A G44A C46U belongs 0.621.
As for U2A C5A C11U C27G C60A, the yeast fitness was not above 0.5.
For U2A G63C, the yeast fitness came to 0.673.
Under U2A G63A stands 0.927.
Under U2A C33A C55G A69C stands not above 0.5; under U2A C11G G17A A20U C33G G38C, not above 0.5.
Regarding U2A G25C A36U, the yeast fitness is not above 0.5.
On to U2A C30G A37U U53A C55U A57U, for which the yeast fitness stood at 0.574.
To U2A G6A C11U C31G G51A G67A belongs not above 0.5; to U2A C11G A21G A65G, not above 0.5; to U2A C30G U53C A57U C60U, not above 0.5.
Under U2A C11U G58C stands 0.678; under U2A C5G U8A G44A G48A G50C, not above 0.5.
To U2A C27U U47G C55G G58C belongs not above 0.5; to U2A G6A C11G A42U A65G C66G G68A, not above 0.5; to U2A C5G C11G U19C A20G, not above 0.5.
Turning to U2A U16G G50C C55U C60G A69G, the yeast fitness is not above 0.5.
Under U2A C33G G51C C66G G67A A69C stands not above 0.5; under U2A C24G A43U C46U A57G, not above 0.5; under U2A C24G U32A U54C G56A, not above 0.5.
Under U2A G6A C33G C34G C61A stands not above 0.5; under U2A U13A A14C C33U, not above 0.5.
Under U2A U16G G41C stands 0.649; under U2A C24U C30U C34U G52A, not above 0.5; under U2A U16C G44C G52A, not above 0.5.
Regarding U2A C11U G23C C27A A69U, the yeast fitness is not above 0.5.
Under U2A U8C C24G A43U C46U stands not above 0.5; under U2A G39A A69G, 0.599.
Consider U2A C5G C24U C30G C49G C61G, for which the yeast fitness is not above 0.5.
Under U2A U7C G17C C29A A45U U59C stands 0.902; under U2A U8A C33U A43U A57G, not above 0.5.
Under U2A C22U A40C stands 0.631; under U2A G12U C55U, not above 0.5.
Under U2A U8A G9A U13A C24A A45C stands not above 0.5; under U2A C22A A65C, not above 0.5; under U2A C22A A65U, not above 0.5.
For U2A C30U U32A C62G, the yeast fitness is not above 0.5.
For the variant U2A C5U G41A, the yeast fitness is not above 0.5.
As to U2A C60U A65U, the yeast fitness was not above 0.5.
To U2A C5G U8A C61A belongs not above 0.5.
With U2A C31A G48A, the yeast fitness came out at 0.619.
To U2A C34G A37U A40U C66U belongs not above 0.5.
Under U2A U13C U19G C22U C31U A40U G67A stands not above 0.5; under U2A G25C G38C C61U A70G, not above 0.5; under U2A C5G U53A C66U, not above 0.5.
To U2A U13C U16A G56C A57G C62U belongs 0.528; to U2A C24G G63A, 0.551.
On to U2A U7C G25A A36U C60A C62G, for which the yeast fitness came out at 0.58.
Under U2A C27U C29U C62U stands not above 0.5.
To U2A G9A U13A C24A A45C belongs 0.536.
To U2A C22G belongs 0.888; to U2A C22U, 0.796; to U2A U3G C5U C29G C30G C46G, not above 0.5.
Regarding U2A G50C, the yeast fitness was determined as 0.562.
As to U2A G38C A69U, the yeast fitness is not above 0.5.
To U2A C11G C34U A42U G68A belongs not above 0.5.
Under U2A C11A C24G U47G stands not above 0.5; under U2A G6C G52A, not above 0.5; under U2A U7G C24G C29A A43U U53A A57U A65U, not above 0.5.
As to U2A G9U A20G, the yeast fitness was not above 0.5.
As to U2A U13G A14G U28A A36U A45U A57G, the yeast fitness was not above 0.5.
Under U2A G25A A40C A65C stands not above 0.5; under U2A G25A, 0.828.
To U2A C46A G51C belongs 0.599.
Under U2A C5A U53G stands 0.514; under U2A C5A U64C, 0.595.
Turning to U2A G12C G23C, the yeast fitness is not above 0.5.
To U2A C11U A70C belongs 0.587; to U2A U13A A21C A42G, not above 0.5.
On to U2A U7C G25A A36C C60A C62G, for which the yeast fitness is 0.524.
To U2A U8A C33U A43U A57G G67U belongs not above 0.5; to U2A G12U G23A A36G G39A, 0.584.
To U2A C5A C29U C62U A70U belongs not above 0.5.
Under U2A G23A C29G A69U stands 0.643; under U2A C30U, 0.812.
In the case of U2A C60U A65U A70U, the yeast fitness was not above 0.5.
To U2A C11G C30A A57G belongs not above 0.5.
Under U2A C5G C24U C30G C49U stands not above 0.5.
To U2A C60G A70C belongs 0.532; to U2A C60G A70U, not above 0.5.
As for U2A G48C G52C A57C G58A, the yeast fitness is not above 0.5.
Under U2A C33G A42C stands 0.509; under U2A C29G C30G C49A G56C C61U, 0.749; under U2A G18A G23C A45U, 0.573.
Under U2A G44C C46A G56C stands not above 0.5; under U2A C33U A37C, 0.532.
To U2A G56C A57G G68U belongs not above 0.5; to U2A G23A C29G C55U, not above 0.5.
As for U2A G18A C30G U35C, the yeast fitness is not above 0.5.
Under U2A G9C G17A stands not above 0.5.
With U2A C27G C31U, the yeast fitness was determined as 0.539.
Under U2A C31G A65U G67C stands not above 0.5; under U2A C31U A40C C55G G68A A69U, not above 0.5.
To U2A G6A C27G A42U A43U belongs not above 0.5; to U2A G9A G48C G50A, not above 0.5.
Under U2A C5G A14G C30G C46U stands not above 0.5.
Regarding U2A C11G U47A, the yeast fitness was not above 0.5.
Under U2A C61U G67C stands not above 0.5; under U2A G9A U19C, 1.03; under U2A G9A A37G U47C A65C, not above 0.5.
For the variant U2A C5A C60A, the yeast fitness was not above 0.5.
Take U2A C27A C60U A69G: the yeast fitness was 0.514.
On to U2A C33A C34U G56A A69C, for which the yeast fitness was not above 0.5.
As to U2A U3G U32A C60A, the yeast fitness is not above 0.5.
To U2A C24A A45G belongs 0.568; to U2A C5G U8A C24U C61G C66U A69U, not above 0.5; to U2A G6C U7C C30A G44A C66A, 0.576.
To U2A G9A U19A A20U belongs 0.622; to U2A G39U C49A G58C, 0.939.
On to U2A U3A, for which the yeast fitness came to 0.809.
To U2A U3C belongs 0.931; to U2A C34G G58C C66U, not above 0.5; to U2A G17C C46U, not above 0.5.
To U2A C27G A36G belongs not above 0.5; to U2A C22U A43U, 0.533; to U2A C11G A40U, 0.544.
With U2A C5A C30U A69U, the yeast fitness is not above 0.5.
To U2A C24A belongs 0.662; to U2A G50C A57G, not above 0.5; to U2A C11G G25A C49A, 0.553.
For U2A G38C C55U, the yeast fitness is not above 0.5.
Under U2A G58A stands 0.838.
Under U2A U13A C24A C30A stands not above 0.5; under U2A C24U C30U C34U G52A C61A, not above 0.5; under U2A C30U A57G, not above 0.5.
Under U2A C27A C60U U64C A69G stands not above 0.5; under U2A U16G A70C, 0.835; under U2A G10A U26A C66U, not above 0.5.
For the variant U2A U16C C30A C61G, the yeast fitness is not above 0.5.
For U2A C30U A42G C60G C62G A65G, the yeast fitness was 0.595.
Under U2A G10A C49A U53C C62G stands not above 0.5; under U2A C11G C49A C60U G68C, 0.608; under U2A C5A C46U G50C, not above 0.5.
On to U2A G6C U7C A43C C46U G63C C66U, for which the yeast fitness was not above 0.5.
In the case of U2A C11A G38C C60A, the yeast fitness was found to be 0.582.
Turning to U2A U13A C24A A45C, the yeast fitness is not above 0.5.
To U2A C5G A42U belongs not above 0.5; to U2A C5G A42G, 0.541.
Under U2A G17C C46U G67C stands not above 0.5.
Under U2A C5U A15G C34U G41C C55A stands not above 0.5; under U2A G9A U13A C24A A45C U64A, 0.537.
Turning to U2A U7G C27U G39C C60A, the yeast fitness is not above 0.5.
To U2A G9A C31U C46G C49U C66G belongs not above 0.5; to U2A C5A G9C U16C G25C A65C, not above 0.5; to U2A U16A C66U A69G, not above 0.5.
Take U2A G17C C49U: the yeast fitness was 0.571.
To U2A C30G G58C C66G belongs not above 0.5; to U2A C29G U47G C49G U54G, not above 0.5; to U2A C11U U19G C55U, 0.571.
As to U2A C30U C46A U54A A57G, the yeast fitness is not above 0.5.
Turning to U2A C5U U64C, the yeast fitness was determined as 1.06.
Under U2A U3G G18A A20C C49U C55U stands not above 0.5.
To U2A G23A C29G A40C C55G belongs not above 0.5; to U2A C24G U32A G58C G63C, not above 0.5.
Under U2A C31G C60G U64G stands 0.532.
Turning to U2A G9A U19C A69C, the yeast fitness worked out at 0.685.
Under U2A U8A C11G U54A stands not above 0.5.
To U2A C22G G63A belongs 0.568; to U2A G39A U47A C49U U54A, not above 0.5.
To U2A C30U G44C G51A C61U belongs not above 0.5; to U2A C11G C27G U54A C66U, not above 0.5; to U2A C33A, 0.721.
As for U2A C33U, the yeast fitness came to 0.636.
Under U2A U19A C27U G67A stands not above 0.5; under U2A C31G A65U A69C, not above 0.5.
To U2A U8C C30G U59A U64A belongs 0.569.
